Laboratory results published in ChEMBL document CHEMBL1649083, “Discovery of novel inhibitors of the NorA multidrug transporter of Staphylococcus aureus” (2011).

The compounds below were run against T1, Quinolone resistance protein NorA (Staphylococcus aureus) (UniProt P0A0J7) (assay: Inhibition of NorA in Staphylococcus aureus 1199B assessed as reduction in ethidium bromide efflux at 50 uM by fluorimetry after 5 mins).
T1 sequence (whole entry): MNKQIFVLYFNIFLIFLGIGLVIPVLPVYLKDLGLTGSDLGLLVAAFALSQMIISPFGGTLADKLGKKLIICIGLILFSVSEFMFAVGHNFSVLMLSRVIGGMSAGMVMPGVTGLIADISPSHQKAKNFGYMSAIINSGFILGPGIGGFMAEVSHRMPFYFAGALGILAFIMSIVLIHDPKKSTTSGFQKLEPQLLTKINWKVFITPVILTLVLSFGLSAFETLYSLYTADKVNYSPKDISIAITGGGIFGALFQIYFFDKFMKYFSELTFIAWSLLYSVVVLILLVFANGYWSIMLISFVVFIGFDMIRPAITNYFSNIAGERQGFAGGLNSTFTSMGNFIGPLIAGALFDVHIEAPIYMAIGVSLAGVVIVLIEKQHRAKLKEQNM
Outline: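 S. aureus SA-1199B (NorA overexpressing via promoter up-mutation; GrlA A116E), EtBr-loaded cells. EtBr loss measured fluorometrically over a 5 min time course, in duplicate, as mean total efflux. Percent reduction calculated versus efflux without compound. Test compound at 50 μM; increasing concentrations were also run for dose-response profiles.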
With `NS(=O)(=O)c1ccc(NC2=NC(=O)C(CC(=O)O)S2)cc1` (centres undefined) the inhibition was 0%.
`c1ccc(CCN(Cc2ccccc2)Cc2cccc(OCc3ccccc3)c2)cc1` showed an inhibition of 0%.
In the case of `CN1CCN(CCCN2c3ccccc3Sc3ccc(Cl)cc32)CC1`, the inhibition was greater than 78%.
Compound `Cc1ccc(N2CCN(C3=Nc4cc(Cl)ccc4Oc4ccccc43)CC2)cc1` has an inhibition of 35.1%.
In the case of `Cc1cc(C)cc(/N=C2\S/C(=C\c3ccc(C(=O)O)cc3)C(=O)N2c2cc(C)cc(C)c2)c1`, the inhibition was 55%.
Compound `N#Cc1c(-c2ccc(F)cc2)cc(-c2ccccc2)nc1SCC(=O)N1CCC[C@@H]1C(=O)O` has an inhibition of 36.3%.
`CSc1ccc2c(c1)N(CCC1CCCCN1C)c1ccccc1S2` (centres undefined) was tested, and the inhibition was greater than 88%.
Work on `OCCN1CCN(CC/C=C2\c3ccccc3Sc3ccc(C(F)(F)F)cc32)CC1` yielded an inhibition of 72%.
With `CCOC(=O)c1cn(C2CC2)c2cc(N3CCC4=C(C3)C(=O)CCS4)c(N)cc2c1=O` the inhibition was 35.7%.
With `CN(C)CCCN1c2ccccc2Sc2ccc(Cl)cc21` the inhibition was 76%.
Work on `CCOC(=O)Nc1ccc2c(c1)N(C(=O)CCN1CCN(CCO)CC1)c1ccccc1CC2` yielded an inhibition of 0%.
For `CCOC(=O)C1SC(NC(=S)NC(=O)c2ccccc2)=NC1C` (centres undefined), the inhibition was 23.2%.
In the case of `COc1ccc(-c2cc(=O)c3ccccc3n2C)cc1`, the inhibition was 0%.
Work on `CN1C(=O)S/C(=C/c2ccc(-c3cc(C(=O)O)ccc3Cl)o2)C1=O` yielded an inhibition of 20.9%.
With `CC(C)N1C(=O)S/C(=C/c2cc(Br)ccc2OCc2ccc(C(=O)O)cc2)C1=O` the inhibition was 3.1%.
`CCCOc1ccc(-c2cc(=O)c3cc(OC)c(O)cc3n2C)cc1` gave an inhibition of 9.1%.
`CN1CC[C@H](c2ccc(F)cc2)[C@@H](COc2ccc3c(c2)OCO3)C1` showed an inhibition of 85%.
For `COc1ccc(OC[C@@H]2CN(C)CC[C@H]2c2ccccc2)cc1` (relative stereo), the inhibition was 50%.
For `N#Cc1c(SCc2ccc(Cl)nc2)nc2c(c1C(F)(F)F)CCCC2`, the inhibition was 41.3%.
In the case of `CCOC(=O)c1cn(C2CC2)c2cc(N3CCC4=C(C3)C(O)CCS4)c(N)cc2c1=O` (centres undefined), the inhibition was 26.3%.
Work on `CCC(C)N1C(=O)S/C(=C\c2ccc(-c3cc(C(=O)O)ccc3Cl)o2)C1=O` (centres undefined) yielded an inhibition of 74.7%.
`COc1cc(/C=C2\S/C(=N\c3ccccc3)N([C@@H]3CCCC[C@@H]3C)C2=O)ccc1OCC(=O)O` was tested, and the inhibition was 32.6%.
In the case of `OCCN1CCN(CCCN2c3ccccc3Sc3ccc(C(F)(F)F)cc32)CC1`, the inhibition was 75%.
`Cc1ccc(N(CC(=O)Nc2ccc(C(N)=O)cc2)S(=O)(=O)c2ccccc2)cc1C` showed an inhibition of 0.6%.
In the case of `Cn1c(-c2ccc(O)cc2)cc(=O)c2ccccc21`, the inhibition was 0%.
For `Cn1c(-c2ccc(OCCN3CCOCC3)cc2)cc(=O)c2ccccc21`, the inhibition was 0%.
`CCOC(=O)c1cn(C2CC2)c2cc(N3CCNCC3)c(F)cc2c1=O` was tested, and the inhibition was 20.8%.
For `CCCCOc1ccc([C@H]2C(C#N)=C(N)Oc3cc(N(CC)CC)ccc32)cc1`, the inhibition was 20.5%.
`CCCOc1ccc(-c2cc(=O)c3ccccc3n2C)cc1` was tested, and the inhibition was 3.9%.
For `Fc1ccc(C2=Nc3ccccc3SC2)cc1`, the inhibition was 0%.
`CCCOc1ccc(-c2cc(=O)c3ccccc3s2)cc1` showed an inhibition of 6.3%.
`Cc1sc([C@@H]2C(C#N)=C(N)OC3=C2C(=O)CC(C)(C)C3)cc1COc1ccc(Br)cc1` gave an inhibition of 0%.
`CCOC(=O)c1cn(C2CC2)c2c(C)c(N3CCC4=C(C3)/C(=N/O)C(C)CS4)c(N)cc2c1=O` (centres undefined) was tested, and the inhibition was 90%.
In the case of `Cn1c(-c2ccc(O)cc2)cc(=O)c2cc(O)c(O)cc21`, the inhibition was 0%.
In the case of `CCC(C)N1C(=O)S/C(=C\c2ccc(N3CCCC3)o2)C1=O` (centres undefined), the inhibition was 0%.
`COc1ccc(/C=C/C(=O)NCCc2c[nH]c3ccccc23)cc1OC` gave an inhibition of 84%.
Compound `Cc1ccc(S(=O)(=O)Nc2ccc3c(c2)ncn3-c2ccccc2)cc1` has an inhibition of 0%.
Compound `Cn1c(-c2ccccc2)cc(=O)c2cc(O)c(O)cc21` has an inhibition of 0%.
`CCCOc1ccc(-c2cc(=O)c3ccccc3o2)cc1` was tested, and the inhibition was 32.4%.
`CCOC(=O)c1cn(C2CC2)c2c(C)c(N3CCC4=C(C3)/C(=N/OC)CCS4)c(N)cc2c1=O` was tested, and the inhibition was 54.4%.
Work on `COCCN1C(=O)/C(=C/c2ccc(O[C@@H](C)C(=O)O)c(OC)c2)S/C1=N\c1ccccc1` yielded an inhibition of 10.6%.
Compound `CCOC(=O)c1cn(C2CC2)c2c(C)c(N3CCC4=C(C3)/C(=N/OC)C(C)CS4)c(N)cc2c1=O` (centres undefined) has an inhibition of 21.4%.
For `Cc1ccc(S(=O)(=O)Nc2ccc3c(c2)nc(C)n3Cc2ccccc2)cc1`, the inhibition was 30.6%.
With `CCOC(=O)c1cn(C2CC2)c2cc(N3CCC4=C(C3)/C(=N/O)C(C)CS4)c(F)cc2c1=O` (centres undefined) the inhibition was 22.5%.
`CCOC(=O)c1cn(C2CC2)c2c(C)c(N3CCC4=C(C3)/C(=N/O)CCS4)c(N)cc2c1=O` gave an inhibition of 36.2%.
Compound `C=CCOc1c(I)cc(/C=C2\C(=O)N(c3ccc(C(=O)O)cc3)N=C2c2ccccc2)cc1OC` has an inhibition of 3.8%.
For `CCN(CC)CCOc1cc(-c2ccc(OCCN3CCCCC3)cc2)nc2ccccc12`, the inhibition was 65.6%.
In the case of `N#Cc1c(C(F)(F)F)cc(Cc2ccccc2)nc1SCc1ccc(C(=O)O)cc1`, the inhibition was 41.8%.
`CCOC(=O)c1cn(C2CC2)c2c(C)c(N3CCC4=C(C3)C(=O)CCS4)c(N)cc2c1=O` gave an inhibition of 36.8%.
Work on `CCOC(=O)CCCSc1nc2c(c(C(F)(F)F)c1C#N)CC(C)CC2` (centres undefined) yielded an inhibition of 48.6%.
In the case of `CN(C)CCOc1ccc(-c2cc(=O)c3ccccc3n2C)cc1`, the inhibition was 4.4%.
`Cn1c(-c2ccc(OCCN3CCCCC3)cc2)cc(=O)c2ccccc21` showed an inhibition of 19.8%.
`COc1cc(/C=C2/SC(Nc3ccccc3F)=NC2=O)ccc1OCC(=O)O` showed an inhibition of 11.9%.
In the case of `CCCOc1ccc(-c2cc(=O)c3ccccc3n2CCN2CCCCC2)cc1`, the inhibition was 75.1%.
In the case of `C[C@H](O)c1cccc(NC(=O)CC(c2ccccc2)c2ccccc2)c1`, the inhibition was 31.4%.
`O=C(CSc1nnc(CNc2ccc(F)cc2)o1)N1c2ccccc2Sc2ccccc21` was tested, and the inhibition was 11.5%.
Work on `CCOc1ccc(-c2cc(=O)c3ccccc3n2C)cc1` yielded an inhibition of 10.8%.
`Cc1ccc(-n2c(SCc3ccc(C(=O)O)cc3)nnc2-c2ccc(Cl)cc2)cc1` showed an inhibition of 1.3%.
For `N#Cc1c(SCc2ccc(C(=O)O)cc2)nc2c(c1C(F)(F)F)CCCCC2`, the inhibition was 67.1%.
With `CCOC(=O)c1cn(C2CC2)c2cc(N3CCC4=C(C3)/C(=N/O)C(C)CS4)c(N)cc2c1=O` (centres undefined) the inhibition was 91.2%.
With `COc1ccc(OC[C@H]2CN(C)CC[C@@H]2c2ccccc2)cc1` the inhibition was 47%.
`CCOC(=O)c1cn(C2CC2)c2cc(N3CCC4=C(C3)/C(=N/OC)CCS4)c(N)cc2c1=O` showed an inhibition of 74.5%.
Work on `COc1cc2c(=O)cc(-c3ccccc3)n(C)c2cc1OC` yielded an inhibition of 9.4%.
For `COc1ccccc1CNCc1cccc(C(F)(F)F)c1`, the inhibition was 30%.
In the case of `Cc1ccc([C@H]2C(C#N)=C(N)Oc3cc(C)oc(=O)c32)o1`, the inhibition was 0%.
`CCOc1ccc(C2C(C(=O)Nc3cccnc3)=C(C)Nc3nc(CCCO)nn32)cc1OC` (centres undefined) showed an inhibition of 14.8%.
In the case of `CCOC(=O)c1cn(C2CC2)c2cc(N3CCC4=C(C3)C(=O)C(C)CS4)c(N)cc2c1=O` (centres undefined), the inhibition was 63.5%.
For `CCC(C)N1C(=O)S/C(=C/c2ccc(C(=O)O)cc2)C1=O` (centres undefined), the inhibition was 0%.
`CCCOc1ccc(-c2cc(=O)c3ccccc3n2CCN(CC)CC)cc1` gave an inhibition of 57.3%.
With `COc1cc(/C=C2\S/C(=N\c3ccccc3)N(c3ccccc3)C2=O)cc(Cl)c1OCC(N)=O` the inhibition was 18.3%.
Compound `CCCOc1ccc(-c2cc(=O)c3cc(OC)c(OC)cc3n2C)cc1` has an inhibition of 0%.
`CCOC(=O)c1cn(C2CC2)c2cc(N3CCC4=C(C3)/C(=N/OC)C(C)CS4)c(N)cc2c1=O` (centres undefined) gave an inhibition of 19.7%.
With `CCOc1cc(C2C(C#N)=C(N)Oc3[nH]nc(C)c32)ccc1OCc1cccc(F)c1` (single isomer, unassigned) the inhibition was 4.9%.
Work on `CCN(CC)CCOc1ccc(-c2cc(=O)c3ccccc3n2C)cc1` yielded an inhibition of 1.7%.
Work on `CCOC(=O)c1cn(C2CC2)c2c(C)c(N3CCC4=C(C3)C(O)CCS4)c(N)cc2c1=O` (centres undefined) yielded an inhibition of 47.3%.
`CCOC(=O)CCSc1nc2c(c(C(F)(F)F)c1C#N)CC(C(C)(C)C)CC2` (centres undefined) showed an inhibition of 25.2%.
`c1ccc(C2=Nc3ccccc3SC2)cc1` was tested, and the inhibition was 0%.
With `Cc1c(NS(=O)(=O)c2ccc(F)cc2)c(=O)n(-c2ccccc2)n1C` the inhibition was 3.2%.
For `CCCOc1ccc(-c2cc(O)c3ccccc3n2)cc1`, the inhibition was 0%.
Work on `CC(C)Oc1ccc(-c2cc(=O)c3ccccc3n2C)cc1` yielded an inhibition of 10.3%.
In the case of `COc1ccccc1C1=Nc2ccccc2SC1`, the inhibition was 0%.
With `O=C(O)c1ccc(N2C(=O)C[C@@H](S/C(=N\c3ccccc3)Nc3ccccc3)C2=O)cc1` the inhibition was 0%.
With `Cc1ccc(S(=O)(=O)Nc2ccc3[nH]c(-c4ccco4)nc3c2)cc1` the inhibition was 67.5%.
For `OCCN1CCN(CC/C=C2/c3ccccc3Sc3ccc(C(F)(F)F)cc32)CC1`, the inhibition was 82%.
In the case of `O=C1NC(=O)/C(=C/c2ccc(-c3cc(C(=O)O)ccc3Cl)o2)S1`, the inhibition was 15.5%.
`CCCOc1ccc(C2=CSc3ccccc3N2C)cc1` was tested, and the inhibition was 0%.
`CCCOc1ccc(-c2cc(OCCN3CCCCC3)c3ccccc3n2)cc1` gave an inhibition of 88.5%.
`CCOC(=O)c1cn(C2CC2)c2c(C)c(N3CCC4=C(C3)C(=O)C(C)CS4)c(N)cc2c1=O` (centres undefined) gave an inhibition of 50.5%.
In the case of `CCOC(=O)c1cn(C2CC2)c2cc(N3CCC4=C(C3)/C(=N/OC)C(C)CS4)c(F)cc2c1=O` (centres undefined), the inhibition was 86.9%.
`COc1cccc(CNC(C)C(O)c2ccccc2)c1` (centres undefined) showed an inhibition of 2.8%.
Compound `CCc1c(O)nc(SCC(=O)Nc2nc3ccccc3s2)[nH]c1=O` has an inhibition of 19.1%.
Work on `COc1cc2c(=O)cc(-c3ccc(O)cc3)n(C)c2cc1OC` yielded an inhibition of 0%.
In the case of `Fc1ccc([C@@H]2CCNC[C@H]2COc2ccc3c(c2)OCO3)cc1`, the inhibition was 73%.
Work on `CCCOc1ccc(-c2cc(OCCN(CC)CC)c3ccccc3n2)cc1` yielded an inhibition of 93.4%.
